CHOP inh = inhibitors of CHOP promoter induction, primary screen, cell-based, unfolded protein response, luciferase reporter | CHO-K1 CHOP-promoter luciferase, tunicamycin-induced, 15-18 h | inhibition, % at 10 µM | 220,000 tested, 3.8% active | AID 2732, 2010;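 active = compounds that reduced the stress-induced luciferase reporter signal by more than about 70% of percent inhibition, limit read from the data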
UPR XBP1 act = activators of adaptive XBP1 UPR arm, primary screen, cell-based, CHO-XBP1 luciferase reporter, luminescence, uHTS | activation, % at 20 µM | 330,000 tested, 0.33% active | AID 463104, 2010 | IRE1-XBP1 UPR activation; percent of tunicamycin response, DMSO as zero;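 active = versus positive control, 20 µM dose yields 30% or more activation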
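Test system: CHO-XBP1 luciferase reporter cells | Buffer or medium: Serum-containing F12 medium, 10% FBS | Schedule: 6 h compound exposure at 37 °C, 5% CO2 | Detection: Steady-Glo luciferase glow luminescence, 10 min after reagent addition | Read-out basis: Activation, % of tunicamycin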
Bfl-1 A1 inh = caspase 3/7 activation in MEF A1-2A-BIM cells, primary screen, A1 inhibitor project, cell-based, luminescence, HTS; caspase activation, % (concentration not given with the values); 330,000 tested, 0.066% active; Caspase-Glo 3/7 luminescence, 3 h; percent of clofoctol response, vehicle zero;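 active = over half of replicate activation scores above 10%, or exactly half above 10 with the replicate mean above 10; inconclusive = replicate mean below 10 yet half the replicates above 10; inactive = over half of replicates below 10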
UPR CHOP act = activators of apoptotic CHOP UPR arm, primary screen, cell-based, CHO-CHOP luciferase reporter, luminescence, uHTS; UPR activation; percent of tunicamycin response over DMSO baseline; activation, % at 10 µM; 330,000 tested, 0.34% active; AID 449763, 2010;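 active = at 10 µM dose, activation of 40% or more, normalized to positive control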
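System: CHO-CHOP luciferase reporter cell line | Buffer or medium: F12 medium containing 10% fetal bovine serum | Doses: One dose, 10 µM in 0.5% DMSO | Times: 6 h compound exposure at 37 °C after overnight seeding | Signal: Luciferase luminescence | Read-out: % activation vs tunicamycin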
Of the large screens only hits and unclear results are named; the others gave an inactive call. The full list was thinned out, with hits kept by preference.

CCOc1cc(CNCCc2c[nH]c3ccccc23)cc(Cl)c1OCC	CHOP inh 80
Cc1cc(/C=C2\C(=O)NC(=O)N(c3ccc(Cl)cc3)C2=O)c(C)n1-c1cccc(C(=O)O)c1	none (no result: CHOP inh)
CC(=NCCN1CCCCC1)c1c(O)n(-c2ccc(Cl)cc2)c(=O)[nH]c1=O	none
FC(F)(F)c1ccc2c(c1)nnn2C1CCN(Cc2nnnn2Cc2ccccc2)CC1	CHOP inh 88
CC(=O)OC(C)(C)/C=C/C(=O)C(C)(O)C1[C@H](O)C[C@@]2(C)C3CC=C4C(CC[C@@H](O)C4(C)C)[C@]3(CO)C(=O)C[C@]12C (stereo partly drawn)	Bfl-1 A1 inh 11 (no result: CHOP inh)
CCOC(=O)C(O)(c1ccc(NC(=S)NC(=O)c2ccc(Cl)cc2Cl)c(C)c1)C(F)(F)F (stereo not drawn)	CHOP inh 70
CC(=O)OC(C)(C)/C=C/C(=O)[C@](C)(O)[C@H]1[C@H](O)C[C@@]2(C)[C@@H]3CC=C4[C@H](C[C@H](O)C(=O)C4(C)C)[C@]3(C)C(=O)C[C@]12C	none (no result: UPR XBP1 act, Bfl-1 A1 inh, UPR CHOP act)
COc1ccc2c(c1)C13CCCCC1C(C2)N(C)CC3 (stereo not drawn)	none (no result: UPR XBP1 act, Bfl-1 A1 inh, UPR CHOP act)
Cc1ccc(C)c(CN2CCC(n3nnc4cc(F)ccc43)CC2)c1	CHOP inh 75
CC1OC1P(=O)(O)O (stereo not drawn)	none (no result: UPR XBP1 act, Bfl-1 A1 inh, UPR CHOP act)
COC(=O)C(O)(c1ccc(NC(=S)NC(=O)c2ccc(Cl)cc2Cl)cc1)C(F)(F)F (stereo not drawn)	CHOP inh 71
O=C1NC(=O)N(CCC2=CCCCC2)C(=O)/C1=C\c1cccs1	CHOP inh 94
C=C(C)c1cccc(C(C)(C)NC(=O)NC2CN3CCC2CC3)c1 (stereo not drawn)	none
CC(=Nc1ccc2c(c1)CCC2)c1c(O)n(C2CCCCC2)c(=O)[nH]c1=O	CHOP inh 87
COc1ccc2c(c1)[C@@]13CCCC[C@H]1[C@@H](C2)NCC3	none (no result: UPR XBP1 act, Bfl-1 A1 inh, UPR CHOP act)
CCCCCCn1c(N)c(C(=O)NCCN2CCOCC2)c2nc3ccccc3nc21	CHOP inh 86
C[C@H]1C2Cc3ccc(O)cc3C1(C)CCN2CC1CC1 (stereo partly drawn)	none (no result: UPR XBP1 act, Bfl-1 A1 inh, UPR CHOP act)
COc1ccccc1-n1c(-c2ccccc2Cl)nc2ccccc2c1=O	none (no result: CHOP inh)
Cn1c(O)c(C=NC2CCN(Cc3ccccc3)CC2)c(=O)[nH]c1=O	none
O=c1c2ccccc2nc(/C=C/c2ccc(O)cc2)n1-c1cccc(O)c1	CHOP inh 71
C=CCN1C(=O)/C(=C/c2cccs2)C(=O)NC1=S	CHOP inh 80 (no result: UPR XBP1 act, UPR CHOP act)
CN1CC[C@@]2(C)c3cc(O)ccc3N(C)C12 (stereo partly drawn)	none (no result: UPR XBP1 act, Bfl-1 A1 inh, UPR CHOP act)
CCc1ccc(N2C(=O)NC(=O)/C(=C/c3cccn3CCOc3ccc(C(C)CC)cc3)C2=O)cc1 (stereo not drawn)	CHOP inh 86
C[Se]C[C@H](N)C(=O)O	none (no result: UPR XBP1 act, Bfl-1 A1 inh, UPR CHOP act)
CCC(=Nc1ccc2c(c1)CCC2)c1c(O)n(C2CCCCC2)c(=O)[nH]c1=O	CHOP inh 76
Cc1ccc(CN2CCCC(C(=O)c3sccc3C)C2)o1 (stereo not drawn)	none
CCCCn1c(NS(=O)(=O)c2ccc(C)cc2)c(C(=O)OCC)c2nc3ccccc3nc21	none
CC(=Nc1ccc2c(c1)CCC2)c1c(O)n(-c2ccccc2)c(=O)[nH]c1=O	none
CCN(CC)c1ncnc2c1ncn2[C@@H]1O[C@H](COP(=O)(O)OP(=O)(O)C(Br)(Br)P(=O)(O)O)[C@@H](O)[C@H]1O	none (no result: UPR XBP1 act, Bfl-1 A1 inh, UPR CHOP act)
CCn1nc(/C=C/c2ccccc2)nc2c(=O)n(C)c(=O)nc1-2	CHOP inh 105 (no result: Bfl-1 A1 inh)
Cc1cc(C)cc(N2C(=O)NC(=O)/C(=C\c3cccn3-c3ccc(Cl)cc3)C2=O)c1	UPR CHOP act 271
CC(C)c1ccc(NC(=O)CSc2nnc(OC(=O)N(C)C)n2C2CC2)cc1	none (no result: CHOP inh)
C/C1=C\[C@@H](C)C/C=C/[C@H]2[C@@H]3O[C@]3(C)[C@@H](C)[C@H]3[C@H](Cc4c[nH]c5ccccc45)NC(=O)[C@]32C(=O)/C=C/C(=O)[C@@H]1O	CHOP inh 105, Bfl-1 A1 inh 11
C=CCn1c(O)c(C=NCCCOc2ccc(CC)cc2)c(=O)[nH]c1=S	CHOP inh 77
O=c1[nH]c(=S)n(CCC2=CCCCC2)c(O)c1/C=N/Nc1ccccc1	CHOP inh 73
Cc1cccc(N2C(=O)NC(=O)/C(=C\c3cnc(-c4ccccc4)nc3)C2=O)c1	none
Cc1cccc(OP(=O)(Oc2ccccc2)OC(c2ccccc2)C(F)(F)F)c1 (stereo not drawn)	CHOP inh 76
CC(C)CC(=O)NC(Oc1ccc(Cl)cc1)C(Cl)(Cl)Cl (stereo not drawn)	CHOP inh 72
O=C1NC(=O)N(Cc2ccco2)C(=O)/C1=C\c1cccn1CCOc1ccc(Cl)cc1	CHOP inh 76
CCc1ccc(N2C(=O)NC(=O)/C(=C/c3cccn3CCOc3ccc(C)cc3)C2=O)cc1	CHOP inh 90
O=c1[nH]c(=S)n(CCC2=CCCCC2)c(O)c1C=NC1CCN(Cc2ccccc2)CC1	CHOP inh 81
N[C@H](CCCCCP(=O)(O)O)C(=O)O	none (no result: UPR XBP1 act, Bfl-1 A1 inh, UPR CHOP act)
CC12CNCC(C)(CNC1)C2O (stereo not drawn)	CHOP inh 88
Cc1nc2ccccc2c(=O)n1-c1ccc(-c2ccccc2)cc1	none (no result: CHOP inh)
COc1cc(/C=C(/C)[N+](=O)[O-])ccc1OCc1ccccc1Cl	CHOP inh 106, Bfl-1 A1 inh inconclusive
CCCCn1c(=O)c(C(=O)Nc2ccccc2C)c(O)c2ccccc21	none (no result: CHOP inh)
NCCCP(=O)(O)O	none (no result: UPR XBP1 act, Bfl-1 A1 inh, UPR CHOP act)
O=C(/C=C/c1ccccc1)c1c(O)n(CCc2ccccc2)c(=O)[nH]c1=O	CHOP inh 92
CCn1c(O)c(/C=N/N2CCOCC2)c(=O)n(CC)c1=S	none
C[C@]12CCC3C(CC[C@H]4C[C@H](O)CC[C@]34C)C1CC[C@@H]2C(=O)CO (stereo partly drawn)	none (no result: UPR XBP1 act, Bfl-1 A1 inh, UPR CHOP act)
Fc1ccc2c(c1)nnn2C1CCN(Cc2c(Cl)cccc2Cl)CC1	none
Cc1cccc(-n2c(O)c(C=Nc3ccc(Br)cn3)c(=O)[nH]c2=O)c1	none
CC12CCC3C(CCC4=C(O)C(=O)CCC43C)C1CCC2=O (stereo not drawn)	none (no result: UPR XBP1 act, Bfl-1 A1 inh, UPR CHOP act)
CCCCn1c(N)c(C(=O)NCc2cccs2)c2nc3ccccc3nc21	CHOP inh 92
CCCCC1(CCCC)C(=O)NC(=Nc2cccc(C)c2)NC1=O	CHOP inh 80
CCOC(=O)C(O)(c1ccc(NC(=S)NC(=O)c2ccc(Cl)cc2Cl)cc1)C(F)(F)F (stereo not drawn)	none
O=[N+]([O-])c1ccc(O[C@@H]2O[C@H](CO)[C@@H](O)[C@H](O)[C@H]2F)c([N+](=O)[O-])c1	none (no result: UPR XBP1 act, Bfl-1 A1 inh, UPR CHOP act)
